# Measured values from ChEMBL document CHEMBL1955744, “Bis-pyrrolyl-tetrazolyl derivatives as hybrid polar compounds: A case of lipophilic functional bioisosterism with bis-acetamides” (2012).
# Active and inactive are the calls of the source. The calls are words filed in the database; no cut-off is given here.
# Assays:
# MEL [1] = test: Growth inhibition of MEL cells after 48 hrs; format: functional, cell-based; details: Mus musculus
# Method in brief: (§1)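 MEL cells seeded at 1.0 x 10^5 cells/mL in DMEM with 10% v/v FBS and 1% PS, 37 °C, 5% CO2. Agents dissolved in DMSO (final DMSO below 0.5% v/v) and tested at 0.01–100 µM for 48 h. Cells counted by Neubauer hemocytometer. Growth given as percentage of untreated control.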
# [2] = Growth inhibition of MEL cells at 0.01 to 100 uM after 48 hrs relative to control; format: functional, Mus musculus; method in brief: as §1
# [3] = Induction of cell differentiation in MEL cells at 100 uM after 96 hrs by benzidine staining; format: functional, Mus musculus
# Method in brief: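 MEL cells were seeded at 1.0 x 10^5 cells/mL in DMEM with 10% FBS and 1% PS at 37 °C, 5% CO2, then exposed to 100 µM agent in DMSO (final DMSO below 0.5% v/v) for 96 h. HMBA 5 mM served as positive control. Hb-producing cells were scored by benzidine-H2O2 staining and reported as percentage benzidine-positive.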
# MEL [4] = test: Growth inhibition of MEL cells at 0.1 mM; format: functional, cell-based; details: Mus musculus, TDE = time-dependent effect
# Method in brief: (§2)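 Exponentially growing MEL cells (1.0 x 10^5 cells/mL, DMEM/10% FBS/1% PS, 37 °C, 5% CO2) were exposed to 10^-4 M agent in DMSO. Untreated cultures served as control and HMBA 5 mM as reference. Samples were removed at various intervals up to 96 h and counted by hemocytometer. Growth was expressed as absolute number or as percentage of control.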
# [5] = Growth inhibition of MEL cells at 0.1 mM after 96 hrs; format: functional; details: Mus musculus, read-out: GI; method in brief: as §2
# MEL [6] = test: Induction of cell differentiation in MEL cells assessed as hemoglobin accumulation at 0.1 mM by after 24 to 96 hrs by spectrophotometry; format: functional, cell-based; details: Mus musculus
# Method in brief: (§3)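 MEL cells (1.0 x 10^5 cells/mL, DMEM/10% FBS/1% PS, 37 °C, 5% CO2) were treated with 10^-4 M agent or 5 mM HMBA, alongside untreated controls. Total cellular Hb was measured spectrophotometrically in samples taken over a 24–96 h time course.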
# [7] = Upregulation of beta-major globin gene expression in MEL cells at 0.1 mM after 24 to 96 hrs by RT-PCR analysis; format: functional, cell-based; details: Mus musculus
# Method in brief: (§4)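 MEL cells were treated with 10^-4 M agent or 5 mM HMBA for 0, 24, 48, 72 and 96 h, with untreated cells as control. Cells were washed in PBS. Total cytoplasmic RNA (1 µg/reaction) was extracted by acid guanidinium thiocyanate-phenol-chloroform and run in one-step RT-PCR: 50 °C 30 min, 94 °C 2 min, then 30 cycles of 94/58/72 °C, then 72 °C 10 min. β-major globin primers were used with β-actin as internal control.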
# MEL [8] = test: Induction of cell differentiation in MEL cells assessed as hemoglobin accumulation at 5 mM by after 24 to 96 hrs by spectrophotometry; format: functional, cell-based; details: Mus musculus; method in brief: as §3
# [9] = Upregulation of beta-major globin gene expression in MEL cells at 5 mM after 24 to 96 hrs by RT-PCR analysis; format: functional, cell-based; details: Mus musculus; method in brief: as §4
Structure (SMILES),growth inhibition (GI) (MEL [1]),growth inhibition (GI) [2] [%],Activity [3] [%],growth inhibition (GI) (MEL [4]),inhibition of growth at 100 µM [5] [%],Activity (MEL [6]),Activity [7],Activity (MEL [8]),Activity [9]
c1ccn(-c2nnn(Cc3ccc(Cn4nnc(-n5cccc5)n4)cc3)n2)c1,Dose-dependent effect,30,5,–,–,–,–,–,–
c1ccn(-c2nnn(CCCCCCn3nnc(-n4cccc4)n3)n2)c1,Dose-dependent effect,30,30,tde,> 75,Active,Active,–,–
c1ccn(-c2nnn(CCCCCn3nnc(-n4cccc4)n3)n2)c1,Dose-dependent effect,30,5,–,–,–,–,–,–
CC(=O)NCCCCCCNC(C)=O,–,–,–,–,–,–,–,Active,Active
c1ccn(-c2nnn(CCCCCCCn3nnc(-n4cccc4)n3)n2)c1,Dose-dependent effect,30,5,–,–,–,–,–,–
CNC(=O)c1cccn1-c1nnn(CCCCCCn2nnc(-n3cccc3C(=O)NC)n2)n1,Dose-dependent effect,30,5,–,–,–,–,–,–
